SMILES strings stand for the structures.

A short description of this data set: Toxicity liver stage against HepG2, at 10uM. To be noted: human, HepG2-A16-CD81EGFP cells; read-out: INHIBITION
It counts as cell-based. More on the design: test concentration 10 uM, cell line HepG2-A16-CD81EGFP. A digest of the protocol: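 Uninfected HepG2-A16-CD81EGFP cells, 3 × 10^3 per well, 1536-well, plated on prespotted compound at 10 μM final, parasite-free screening media added to match infected plates; puromycin 10 μM positive, DMSO 0.5% negative; run in parallel with 48 h PbLuc assay at 37 °C, 5% CO2; viability by CellTiter-Glo luminescence, normalized to controls.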
For the molecule `O=S(=O)(CCN1CCN(c2ccccc2O)CC1)c1ccc(Cl)cc1`, the cytotoxicity at 10 µM amounted to 14.4%.

`CC(C)(C)c1coc([C@@H]2COCCN2Cc2ccccn2)n1`: the cytotoxicity at 10 µM is -4.04%.

In the case of `O=C1CO[C@H](c2ccc(NS(=O)(=O)Cc3ccccc3)cc2)[C@@H](CO)N1`, the cytotoxicity at 10 µM worked out at 40.8%.

Regarding `O[C@@H]1C[C@@H](c2nc(Cc3ccccc3)no2)N(CC2CC2)C1`, the cytotoxicity at 10 µM was -3.5%.

Turning to `CCc1nc(-c2ccc(C(=O)N3CCC4(CC3)OCCO4)cc2)no1`, the cytotoxicity at 10 µM came to 4.32%.

Regarding `CN1C(=O)COc2ccc(C(=O)Cn3cnc4ccccc4c3=O)cc21`, the cytotoxicity at 10 µM is -0.894%.

Take `COCCn1ccc(=O)c(OCC(=O)Nc2cccc(OC)c2)c1C`: the cytotoxicity at 10 µM was -2.74%.

Regarding `Cn1nnc2c(N3CC(C(=O)NCc4cccs4)C3)ncnc21`, the cytotoxicity at 10 µM is 4.29%.

With `CN(C)Cc1nn(C)c2c1CN(C(=O)Nc1cccc(F)c1)C2`, the cytotoxicity at 10 µM stood at 4.23%.

`Cc1nc([C@@H]2C[C@H]3CN(Cc4scnc4C)C[C@H]3O2)no1`: the cytotoxicity at 10 µM is -127%.

As for `O=C1Nc2ccccc2CC12CCN(CCO)C2` (stereo unspecified), the cytotoxicity at 10 µM came to 6.62%.

Consider `CCN1C(=O)C2(CCOCC2)c2cc(NC(=O)c3csnn3)ccc21`, for which the cytotoxicity at 10 µM came out at 0.223%.

As for `O=C(C1CC=CC1)N1CCC2(CCC(=O)N2Cc2cccc(F)c2)CC1`, the cytotoxicity at 10 µM was -3.2%.

Turning to `Cc1ccoc1C(=O)N1CC[C@@H]2O[C@@H](C)C[C@H]2C1`, the cytotoxicity at 10 µM stood at 2.26%.

Regarding `CC(C(=O)N1CCN(c2ccccc2)CC1)n1cc(Br)cn1` (stereo unspecified), the cytotoxicity at 10 µM is 7.47%.

In the case of `Cc1nn(C)c2c(NCCn3cccn3)ncnc12`, the cytotoxicity at 10 µM was -1.26%.

With `Cc1nn(C)c2c(N3CCN(C(=O)C4CCC4)CC3)ncnc12`, the cytotoxicity at 10 µM is 1.78%.

Turning to `Cc1nonc1CNC(=O)C(C)Oc1cccc(F)c1` (stereo unspecified), the cytotoxicity at 10 µM came out at 1.22%.

Turning to `COCCCNS(=O)(=O)c1ccc2c(c1)NC(=O)C(C)O2` (stereo unspecified), the cytotoxicity at 10 µM came out at 1.52%.

`CCN(CC)CCCNCc1cc2cccc(C)c2[nH]c1=O`: the cytotoxicity at 10 µM was -7.06%.

For `CN(C)c1nccc(C2CCN(C(=O)CO)CC2)n1`, the cytotoxicity at 10 µM was -23.6%.

On to `Cc1ccc2[nH]c(=O)c(CNCCCN3CCOCC3)cc2c1`, for which the cytotoxicity at 10 µM was -14.9%.

Turning to `CN1CCOC(C(=O)Nc2nc(-c3ccccc3F)n[nH]2)C1` (stereo unspecified), the cytotoxicity at 10 µM came to 8.65%.

Consider `COCC(=O)N1CCN(Cn2nc(C)c(Br)c2C)CC1`, for which the cytotoxicity at 10 µM was determined as 0.633%.

Regarding `NC1(c2nc(-c3cccs3)cc(=O)[nH]2)CCCC1`, the cytotoxicity at 10 µM is 4.19%.

Take `O=C(Cn1nc(-c2ccc(F)cc2)oc1=O)NCC1CCCO1` (stereo unspecified): the cytotoxicity at 10 µM turned out to be 1.62%.

Regarding `COc1ccnc(N2CCc3ccc(OC(F)F)cc3C2)n1`, the cytotoxicity at 10 µM is -4.32%.

For `N#Cc1cc(C#N)c(SCCC(=O)Nc2ccc(F)cc2)nc1N`, the cytotoxicity at 10 µM came out at 4.89%.

On to `Cc1ccc(-c2nc(C(=O)N3CCCCC3CNS(C)(=O)=O)cs2)cc1` (stereo unspecified), for which the cytotoxicity at 10 µM is -2.14%.

For the molecule `CN(C)c1ncccc1CNC(=O)NCc1ccco1`, the cytotoxicity at 10 µM was -3.26%.

Turning to `CCCN1CCC(NCc2ccncc2)CC1`, the cytotoxicity at 10 µM was -6.79%.

For `O=C(CC1CCCN1S(=O)(=O)N1CCCCC1)c1cccs1` (stereo unspecified), the cytotoxicity at 10 µM was determined as 6.31%.

On to `CN(CC(=O)N1CCN(c2ccccn2)CC1)c1ccc(Cl)cn1`, for which the cytotoxicity at 10 µM is -2.3%.

For `CNC(=O)COc1ccc(-c2ccccc2)nc1`, the cytotoxicity at 10 µM came to 1.76%.

Regarding `Cc1ccsc1C(=O)N1CCC(Nc2cccnc2)CC1`, the cytotoxicity at 10 µM was -136%.

For the molecule `CN(C)C(=O)Cc1ccc(NC(=O)NC2CCCC2)cc1`, the cytotoxicity at 10 µM was -1.92%.

With `CC(=O)N1CCN(CCNS(=O)(=O)c2ccc(F)c(F)c2)CC1`, the cytotoxicity at 10 µM worked out at 8.81%.

In the case of `CCS(=O)(=O)CC(C)N(C)C(=O)NCCc1cccc(F)c1F` (stereo unspecified), the cytotoxicity at 10 µM was determined as 8.28%.

On to `CC(CCSc1ccccc1)N1CCCN(C(N)=O)CC1` (stereo unspecified), for which the cytotoxicity at 10 µM is -10.7%.

As to `O=C(c1ccncc1)N1CCn2c(nnc2-c2ccccc2)C1`, the cytotoxicity at 10 µM amounted to 4.45%.

As for `Cc1cccc(-c2c[nH]c(C3CCCN3C(=O)c3cc(C)n[nH]3)n2)c1` (stereo unspecified), the cytotoxicity at 10 µM was found to be 4%.

Consider `N#CCCN(Cc1cccnc1)C(=O)c1cccc(-n2cnnn2)c1`, for which the cytotoxicity at 10 µM came out at 2.99%.

Consider `CCc1noc(CN(CCS(C)(=O)=O)C(C)(C)C)n1`, for which the cytotoxicity at 10 µM is -0.718%.

As for `CC(=O)N1CCN(C(=O)C(C)Nc2ccc3ncsc3c2)CC1` (stereo unspecified), the cytotoxicity at 10 µM is -3.25%.

For `CC(=O)c1cccc(NC(=O)NCCOCC2CC2)c1`, the cytotoxicity at 10 µM was 5.11%.

As for `O=C(Nc1ccc(-n2ccnc2)c(F)c1)C1CCN(C(=O)C2CC2)CC1`, the cytotoxicity at 10 µM was determined as 1.21%.

On to `Cc1cccc(CNC(=O)Nc2ccc3c(c2)CCCC(=O)N3)c1`, for which the cytotoxicity at 10 µM worked out at 2.33%.

For the molecule `Fc1ccc(CNc2ccccc2Cn2cncn2)cc1`, the cytotoxicity at 10 µM was -0.719%.

`Cc1nc(C2CCCN2C(=O)CNS(C)(=O)=O)no1` (stereo unspecified): the cytotoxicity at 10 µM worked out at 17.1%.

For the molecule `COc1c(CNC2CCCOc3ccccc32)c(C)nn1C` (stereo unspecified), the cytotoxicity at 10 µM came to 1.86%.

Take `COc1ccc(CNC(=O)NC2CCN(CC(F)F)CC2)cc1C`: the cytotoxicity at 10 µM is 1.11%.

With `O=C(NCCOc1ncc(Cl)cc1Cl)c1ccncc1F`, the cytotoxicity at 10 µM was -3.78%.

In the case of `CC[C@H](C)[C@H](N)C(=O)Nc1nc(-c2cnc(N(C)CCO)nc2)cs1`, the cytotoxicity at 10 µM was -9.27%.

On to `Cc1cccc(C)c1C(=O)N1C[C@@H](CN2CCOCC2)[C@@H](CO)C1`, for which the cytotoxicity at 10 µM worked out at 0.0453%.

For the molecule `COCCN1CC(C(=O)N(C)Cc2cc(-c3cccnc3)no2)CC1=O` (stereo unspecified), the cytotoxicity at 10 µM is -1.99%.

`CCCc1nnc(N(C)CC2CCCN(CC)C2)o1` (stereo unspecified): the cytotoxicity at 10 µM is -4.1%.

Turning to `CC1=CC[C@@H]2CN(C(=O)c3ccc(-c4cc[nH]n4)cc3)C[C@@H]2C1`, the cytotoxicity at 10 µM was 5.15%.

In the case of `Cc1ccc(C)c(OCCN(C)C(=O)CCc2cn[nH]c2)c1`, the cytotoxicity at 10 µM was 1.69%.

Take `CN1CCN(S(=O)(=O)c2ccc3c(c2)CN(C(=O)C(C)(C)C)CC3)CC1`: the cytotoxicity at 10 µM was -8.91%.

`Cc1nc(CN2CCC(C(=O)O)(n3ccc(C(C)C)n3)CC2)co1`: the cytotoxicity at 10 µM is -125%.

For the molecule `CCCN1CCC(CC(=O)NCCc2nc(C)cc(C)n2)CC1`, the cytotoxicity at 10 µM was -13.7%.

In the case of `COc1cccc(-n2cc(CN(C)C(=O)c3cc[nH]n3)cn2)c1`, the cytotoxicity at 10 µM worked out at 16.3%.

As to `CCc1nc(N)sc1C(=O)N1CCC(c2cc(O)nc(C)n2)CC1`, the cytotoxicity at 10 µM was -2.56%.

Consider `CC(C)CN1CCN(Cc2nc3c(s2)CCCC3)[C@H]2CS(=O)(=O)C[C@H]21`, for which the cytotoxicity at 10 µM was 8.19%.

For `CN(CCn1ccnc1-c1ccccn1)S(C)(=O)=O`, the cytotoxicity at 10 µM came out at 12%.

Turning to `COc1ccc(C(=O)NCc2cccnc2N2CCOCC2)o1`, the cytotoxicity at 10 µM worked out at 3.1%.

Turning to `O=c1c(CN2CCCCC2)coc2ccc(Cl)cc12`, the cytotoxicity at 10 µM was -2.56%.

On to `CNc1nc2c(c(C(=O)N3CCCC3)n1)CN(C(=O)CCSC)CC2`, for which the cytotoxicity at 10 µM was -114%.

As to `Cn1cncc1C(=O)N1CCCC(c2ccn[nH]2)C1` (stereo unspecified), the cytotoxicity at 10 µM is -4.78%.

With `CC(c1cncs1)N(C)Cc1ccc(CCC(C)(C)O)cc1` (stereo unspecified), the cytotoxicity at 10 µM was 4.68%.

As for `CC(C)n1cnnc1CN(C)Cc1cnc(-c2ccccn2)nc1`, the cytotoxicity at 10 µM turned out to be 11.9%.

In the case of `c1cn(Cc2nnc(C3CCN(C4CCNCC4)CC3)n2C2CC2)cn1`, the cytotoxicity at 10 µM was found to be 1.74%.

For the molecule `Cn1cc(C(=O)N2CC[C@@]3(O)CCN(C(=O)C4CCCC4)C[C@H]3C2)cn1`, the cytotoxicity at 10 µM was -138%.

On to `CN1CCC(CNC(=O)c2cccc(CN3CCCCCC3)c2)C1` (stereo unspecified), for which the cytotoxicity at 10 µM was -5.39%.

Consider `O=S(=O)(Cc1c(F)cccc1Cl)NCCCN1CCCCCC1`, for which the cytotoxicity at 10 µM is -10%.

Turning to `CCCOC(=O)N1CCC(c2nnc(Cn3cccn3)n2C2CC2)CC1`, the cytotoxicity at 10 µM was -8.52%.

For the molecule `Cc1nc(CN(C)C2CCN(Cc3ccc(Cl)s3)C2)no1` (stereo unspecified), the cytotoxicity at 10 µM was -2.84%.

On to `CCc1nc(C(=O)N2CCOCC2)nn1-c1ccccc1Cl`, for which the cytotoxicity at 10 µM is -9.29%.

In the case of `Cn1cc(C2CCCN2C(=O)c2cn(-c3ccccc3)nn2)cn1` (stereo unspecified), the cytotoxicity at 10 µM is -24%.

For `Cc1nccn1CCCC(=O)N1CCCC(c2noc(C(C)C)n2)C1` (stereo unspecified), the cytotoxicity at 10 µM was -35.8%.

Consider `CC(=O)N1CCC(NC(=O)N(C)Cc2c(C)noc2C)CC1`, for which the cytotoxicity at 10 µM is -6.33%.

Take `Cc1ccsc1CNCC1CCCN1c1cccnn1` (stereo unspecified): the cytotoxicity at 10 µM was -4.48%.

Take `CCN(Cc1ccc2c(c1)OCO2)C(=O)c1cccnc1O`: the cytotoxicity at 10 µM is -9.51%.

Take `Clc1snnc1CN1CCCC1Cn1cccn1` (stereo unspecified): the cytotoxicity at 10 µM is -17.9%.

As for `CCc1[nH]ncc1C(=O)N1CCCC(n2cncn2)C1` (stereo unspecified), the cytotoxicity at 10 µM was -18.9%.

Turning to `Cc1nc(C)c(C(=O)NCCNc2ncccc2C(F)(F)F)s1`, the cytotoxicity at 10 µM was -3.08%.

`CCc1n[nH]c(C2CN(C(=O)c3ccc(NC4CC4)nc3)CCO2)n1` (stereo unspecified): the cytotoxicity at 10 µM amounted to 5.77%.

Consider `COc1ccc(OC)c(C(=O)N(C)Cc2nnc3ccccn23)c1`, for which the cytotoxicity at 10 µM is -0.972%.

`CCNC(=O)[C@@H]1CCCN1[C@@H](C(=O)NC)c1ccccc1OC`: the cytotoxicity at 10 µM was -4.51%.

As to `COc1ncccc1C(=O)N1C[C@@H]2COC[C@]2(CN(C)C)C1`, the cytotoxicity at 10 µM is -143%.

For `CN1CC2(CNCCN(C(=O)Nc3ccccc3)C2)CC1=O` (stereo unspecified), the cytotoxicity at 10 µM was found to be 1.26%.

Regarding `c1cc(CNCc2ccnc(N3CCOCC3)c2)c2c(c1)OCO2`, the cytotoxicity at 10 µM stood at 2.75%.

On to `Cn1cc(CN2C[C@H]3CN(c4cncnc4)C(=O)[C@H]3C2)cn1`, for which the cytotoxicity at 10 µM is -0.0682%.

As for `Cc1nnc(N2C[C@@H](OCC3CCCC3)[C@H]3OCCC[C@H]32)s1`, the cytotoxicity at 10 µM turned out to be 14.3%.

Consider `COCC1N(C(=O)c2ccc3c(c2)OCCCO3)C2CCC1(O)CC2` (stereo unspecified), for which the cytotoxicity at 10 µM is -5.3%.

In the case of `CCn1c(=O)[nH]c2cn(-c3cccc(Cl)c3)c(=O)n21`, the cytotoxicity at 10 µM stood at 0.0452%.

The record behind these values is ChEMBL document CHEMBL4513216, “Probing the Open Global Health Chemical Diversity Library for Multistage-Active Starting Points for Next-Generation Antimalarials” (ACS Infect Dis, 2020).
